How the values were obtained:
Format in all cases: functional
HOP-92 [1] = experiment: Growth inhibition of human HOP-92 cells incubated for 48 hrs by sulforhodamine B assay
Procedure, shortened: (§1)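 NCI60 panel at the NCI Developmental Therapeutics Program. Only compounds active in the 10 µM screen went to dose-response testing. GI50, the concentration giving 50% of maximal inhibition of proliferation, and TGI, the concentration giving total growth inhibition, were derived from the dose-response curves.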

MDA-MB-468 = experiment: Growth inhibition of human MDA-MB-468 cells assessed as cell growth at 1 uM incubated for 48 hrs by sulforhodamine B assay relative to control; conditions: read-out: Activity
SF-539 [2] = experiment: Growth inhibition of human SF-539 cells assessed as cell growth at 0.01 uM incubated for 48 hrs by sulforhodamine B assay relative to control; conditions: read-out: Activity
HCC 2998 [3] = experiment: Growth inhibition of human HCC 2998 cells assessed as cell growth at 100 uM incubated for 48 hrs by sulforhodamine B assay relative to control; conditions: read-out: Activity
Procedure, shortened: (§2)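 NCI Developmental Therapeutics Program NCI60 panel. Compounds that were active in the 10 µM one-dose screen went on to dose–response testing. Growth at each concentration is expressed relative to untreated control (100%). GI50 (concentration giving 50% of maximal inhibition of proliferation) and TGI (concentration giving total growth inhibition) were derived from the curves.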

SW-620 = experiment: Growth inhibition of human SW-620 cells assessed as cell growth at 0.01 uM incubated for 48 hrs by sulforhodamine B assay relative to control; conditions: read-out: Activity
U-251 = experiment: Growth inhibition of human U-251 cells assessed as cell growth at 0.01 uM incubated for 48 hrs by sulforhodamine B assay relative to control; conditions: read-out: Activity
KM12 = experiment: Growth inhibition of human KM12 cells assessed as cell growth at 0.01 uM incubated for 48 hrs by sulforhodamine B assay relative to control; conditions: read-out: Activity
OVCAR-3 = experiment: Growth inhibition of human OVCAR-3 cells assessed as cell growth at 100 uM incubated for 48 hrs by sulforhodamine B assay relative to control; conditions: read-out: Activity
CCRF-CEM [4] = experiment: Growth inhibition of human CCRF-CEM cells assessed as cell growth at 1 uM incubated for 48 hrs by sulforhodamine B assay relative to control; conditions: read-out: Activity; procedure, shortened: as §2
OVCAR-8 = experiment: Growth inhibition of human OVCAR-8 cells incubated for 48 hrs by sulforhodamine B assay; conditions: for CC50: read-out: LC50 (the source's name)
Procedure, shortened: (§3)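 NCI DTP 60-line human tumour panel. Dose-response curves were run only for ligands active in the initial 10 µM screen. GI50 (concentration giving 50% of maximal inhibition of proliferation) and TGI (concentration giving total growth inhibition) were derived from these curves.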

BT-549 = experiment: Growth inhibition of human BT-549 cells assessed as cell growth at 0.01 uM incubated for 48 hrs by sulforhodamine B assay relative to control; conditions: read-out: Activity
SNB-19 = experiment: Growth inhibition of human SNB-19 cells assessed as cell growth at 1 uM incubated for 48 hrs by sulforhodamine B assay relative to control; conditions: read-out: Activity
UACC-257 = experiment: Growth inhibition of human UACC-257 cells assessed as cell growth at 0.01 uM incubated for 48 hrs by sulforhodamine B assay relative to control; conditions: read-out: Activity
NCI/ADR-RES = experiment: Growth inhibition of human NCI/ADR-RES cells assessed as cell growth at 1 uM incubated for 48 hrs by sulforhodamine B assay relative to control; conditions: read-out: Activity
K562 [5] = experiment: Growth inhibition of human K562 cells assessed as cell growth at 1 uM incubated for 48 hrs by sulforhodamine B assay relative to control; conditions: read-out: Activity
HCC 2998 [6] = experiment: Growth inhibition of human HCC 2998 cells incubated for 48 hrs by sulforhodamine B assay; conditions: for CC50: read-out: LC50 (the source's name)
HOP-92 [7] = experiment: Growth inhibition of human HOP-92 cells assessed as cell growth at 0.01 uM incubated for 48 hrs by sulforhodamine B assay relative to control; conditions: read-out: Activity
A549 = experiment: Growth inhibition of human A549/ATCC cells assessed as cell growth at 100 uM incubated for 48 hrs by sulforhodamine B assay relative to control; conditions: read-out: Activity; procedure, shortened: as §2
SN12C [8] = experiment: Growth inhibition of human SN12C cells incubated for 48 hrs by sulforhodamine B assay; conditions: for CC50: read-out: LC50 (the source's name); procedure, shortened: as §3
SF-295 = experiment: Growth inhibition of human SF-295 cells assessed as cell growth at 0.01 uM incubated for 48 hrs by sulforhodamine B assay relative to control; conditions: read-out: Activity
SK-MEL-28 = experiment: Growth inhibition of human SK-MEL-28 cells assessed as cell growth at 0.01 uM incubated for 48 hrs by sulforhodamine B assay relative to control; conditions: read-out: Activity
Malme-3M = experiment: Growth inhibition of human Malme-3M cells incubated for 48 hrs by sulforhodamine B assay; procedure, shortened: as §1
CCRF-CEM [9] = experiment: Growth inhibition of human CCRF-CEM cells assessed as cell growth at 100 uM incubated for 48 hrs by sulforhodamine B assay relative to control; conditions: read-out: Activity; procedure, shortened: as §2
K562 [10] = experiment: Growth inhibition of human K562 cells assessed as cell growth at 0.01 uM incubated for 48 hrs by sulforhodamine B assay relative to control; conditions: read-out: Activity
SF-539 [11] = experiment: Growth inhibition of human SF-539 cells incubated for 48 hrs by sulforhodamine B assay; conditions: for CC50: read-out: LC50 (the source's name); procedure, shortened: as §3
A498 = experiment: Growth inhibition of human A498 cells assessed as cell growth at 0.01 uM incubated for 48 hrs by sulforhodamine B assay relative to control; conditions: read-out: Activity; procedure, shortened: as §2
M14 = experiment: Growth inhibition of human M14 cells incubated for 48 hrs by sulforhodamine B assay; procedure, shortened: as §1
SN12C [12] = experiment: Growth inhibition of human SN12C cells assessed as cell growth at 1 uM incubated for 48 hrs by sulforhodamine B assay relative to control; conditions: read-out: Activity
TK-10 = experiment: Growth inhibition of human TK-10 cells assessed as cell growth at 1 uM incubated for 48 hrs by sulforhodamine B assay relative to control; conditions: read-out: Activity
UO-31 = experiment: Growth inhibition of human UO-31 cells assessed as cell growth at 100 uM incubated for 48 hrs by sulforhodamine B assay relative to control; conditions: read-out: Activity
MCF7 = experiment: Growth inhibition of human MCF7 cells incubated for 48 hrs by sulforhodamine B assay; conditions: for CC50: read-out: LC50 (the source's name); procedure, shortened: as §1
T47D = experiment: Growth inhibition of human T47D cells assessed as cell growth at 0.1 uM incubated for 48 hrs by sulforhodamine B assay relative to control; conditions: read-out: Activity
PC-3 = experiment: Growth inhibition of human PC-3 cells incubated for 48 hrs by sulforhodamine B assay; procedure, shortened: as §3
UACC-62 = experiment: Growth inhibition of human UACC-62 cells assessed as cell growth at 1 uM incubated for 48 hrs by sulforhodamine B assay relative to control; conditions: read-out: Activity
NCI-H23 = experiment: Growth inhibition of human NCI-H23 cells assessed as cell growth at 0.01 uM incubated for 48 hrs by sulforhodamine B assay relative to control; conditions: read-out: Activity

Cc1ccc(NC(=O)c2sc3nc4c(cc3c2N)C(=O)CCC4)cc1C
LC50 (concentration killing 50% of the starting cells) (HOP-92 [1]): > 100 µM
TGI (HOP-92 [1]): > 100 µM
growth at 1 µM (MDA-MB-468): -9%
growth at 0.01 µM (SF-539 [2]): 97%
growth at 100 µM (HCC 2998 [3]): 5%
growth at 0.01 µM (SW-620): 99%
growth at 0.01 µM (U-251): 98%
growth at 0.01 µM (KM12): 98%
growth at 100 µM (OVCAR-3): -23%
growth at 1 µM (CCRF-CEM [4]): 7%
GI50 (OVCAR-8): 3.06 µM
TGI (OVCAR-8): > 100 µM
CC50 (OVCAR-8): > 100 µM
growth at 0.01 µM (BT-549): 107%
growth at 1 µM (SNB-19): 37%
growth at 0.01 µM (UACC-257): 96%
growth at 1 µM (NCI/ADR-RES): 39%
growth at 1 µM (K562 [5]): 17%
GI50 (HCC 2998 [6]): 1.4 µM
TGI (HCC 2998 [6]): > 100 µM
CC50 (HCC 2998 [6]): > 100 µM
growth at 0.01 µM (HOP-92 [7]): 87%
growth at 100 µM (A549): 13%
GI50 (SN12C [8]): 0.675 µM
TGI (SN12C [8]): > 100 µM
CC50 (SN12C [8]): > 100 µM
growth at 0.01 µM (SF-295): 91%
growth at 0.01 µM (SK-MEL-28): 99%
LC50 (Malme-3M): > 100 µM
TGI (Malme-3M): > 100 µM
growth at 100 µM (CCRF-CEM [9]): 10%
growth at 0.01 µM (K562 [10]): 114%
GI50 (SF-539 [11]): 0.404 µM
CC50 (SF-539 [11]): > 100 µM
growth at 0.01 µM (A498): 89%
GI50 (M14): 0.366 µM
LC50 (concentration killing 50% of cells) (M14): > 100 µM
TGI (M14): > 100 µM
growth at 1 µM (SN12C [12]): 41%
growth at 1 µM (TK-10): 52%
growth at 100 µM (UO-31): 16%
GI50 (MCF7): 0.339 µM
TGI (MCF7): > 100 µM
CC50 (MCF7): > 100 µM
growth at 0.1 µM (T47D): 97%

CCc1cccc(C)c1NC(=O)c1sc2nc3c(cc2c1N)C(=O)CCC3
GI50 (HOP-92 [1]): 0.446 µM
LC50 (concentration killing 50% of the starting cells) (HOP-92 [1]): > 100 µM
TGI (HOP-92 [1]): 70 µM
growth at 1 µM (MDA-MB-468): -8%
GI50 (PC-3): 0.454 µM
TGI (PC-3): > 100 µM
CC50 (PC-3; read-out: LC50 (the source's name)): > 100 µM
growth at 0.01 µM (SF-539 [2]): 89%
growth at 100 µM (HCC 2998 [3]): 10%
growth at 0.01 µM (SW-620): 97%
growth at 0.01 µM (U-251): 94%
growth at 0.01 µM (KM12): 96%
growth at 100 µM (OVCAR-3): -50%
growth at 1 µM (CCRF-CEM [4]): 16%
GI50 (OVCAR-8): 2.13 µM
TGI (OVCAR-8): ≥ 100 µM
CC50 (OVCAR-8): > 100 µM
growth at 1 µM (SNB-19): 47%
growth at 0.01 µM (UACC-257): 93%
growth at 1 µM (NCI/ADR-RES): 33%
growth at 1 µM (K562 [5]): 16%
growth at 1 µM (UACC-62): 37%
GI50 (HCC 2998 [6]): 1.33 µM
TGI (HCC 2998 [6]): > 100 µM
CC50 (HCC 2998 [6]): > 100 µM
growth at 0.01 µM (HOP-92 [7]): 82%
growth at 100 µM (A549): 6%
GI50 (SN12C [8]): 0.0104 µM
TGI (SN12C [8]): > 100 µM
CC50 (SN12C [8]): > 100 µM
growth at 0.01 µM (NCI-H23): 99%
growth at 0.01 µM (SF-295): 89%
growth at 0.01 µM (SK-MEL-28): 90%
LC50 (Malme-3M): > 100 µM
TGI (Malme-3M): 97.2 µM
growth at 100 µM (CCRF-CEM [9]): -11%
growth at 0.01 µM (K562 [10]): 92%
GI50 (SF-539 [11]): 0.32 µM
CC50 (SF-539 [11]): > 100 µM
growth at 0.01 µM (A498): 80%
GI50 (M14): 0.367 µM
LC50 (concentration killing 50% of cells) (M14): > 100 µM
TGI (M14): 19.5 µM
growth at 1 µM (SN12C [12]): 45%
growth at 100 µM (UO-31): 12%
GI50 (MCF7): 0.36 µM
TGI (MCF7): ≥ 100 µM
CC50 (MCF7): > 100 µM
growth at 0.1 µM (T47D): 91%

From ChEMBL document CHEMBL4715736, “Identification of anticancer agents based on the thieno[2,3-b]pyridine and 1H-pyrazole molecular scaffolds” (2016)
